Active and inactive are the calls of the source.
Key:
Mus musculus [1] = experiment: In vivo inhibition of LDH in human A673 cells xenografted athymic nude CrTac:NCr-Foxn1nu mouse assessed as reduction in tumor LDH activity at 50 mg/kg, iv after 6 hrs by UV-VIS spectrometric method relative to control; assay type: functional
Procedure, shortened: (§1)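 Female athymic nude mice carried SQ A673 flank xenografts (2 million cells) and received a single IV dose of 50 mg/kg in PBS-based vehicle. Four mice per time point were sacrificed at 1, 3, 6 and 24 h. Frozen tumor (10–50 mg) was pulverized and lysed in PBS pH 7.4 with 0.1% Triton X-100 on ice for 1 h. Cleared lysate (10–20 μg) was assayed with 10 mM pyruvate and 0.3 mM final NADH, reading NADH oxidation at 340 nm at 37 °C.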

Mus musculus [2] = experiment: In vivo inhibition of LDH in human A673 cells xenografted athymic nude CrTac:NCr-Foxn1nu mouse assessed as reduction in tumor LDH activity at 50 mg/kg, iv after 1 hr by NADH-based UV-VIS spectrometric method relative to control; assay type: functional, organism-based; procedure, shortened: as §1
[3] = target: T1, L-lactate dehydrogenase A chain (Homo sapiens, UniProt P00338); experiment: Inhibition of recombinant human LDHA using sodium pyruvate as substrate preincubated for 5 mins followed by diaphorase/resazurin addition and measured after 20 mins by fluorescence based assay
[4] = target: T1, L-lactate dehydrogenase A chain; experiment: Inhibition of LDHA in human A673 cells assessed as decrease in lactate production incubated for 2 hrs by lactate oxidase-coupled fluorescence based assay; assay type: cell-based
A673 = experiment: Cytotoxicity against human A673 cells assessed as reduction in cell viability after 48 hrs by CellTiter-Glo assay; assay type: functional, cell-based; settings: A673, 48 h
[5] = target: T1, L-lactate dehydrogenase A chain; experiment: Inhibition of LDHA in human MIA PaCa-2 cells assessed as decrease in lactate production incubated for 2 hrs by lactate oxidase-coupled fluorescence based assay; assay type: cell-based
MIA PaCa-2 = experiment: Cytotoxicity against human MIA PaCa-2 cells assessed as reduction in cell viability after 48 hrs by CellTiter-Glo assay; assay type: functional, cell-based; settings: MIA PaCa-2, 48 h
[6] = target: T1, L-lactate dehydrogenase A chain; experiment: Inhibition of GS[HiBiT]GS-tagged LDHA (unknown origin) expressed in HEK-293T cells measured after 1 hr by […]; assay type: cell-based
Procedure, shortened: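 HEK293T cells were transiently transfected for 24 h with CMV-driven LDHA carrying a C-terminal GS[HiBiT]GS tag, then reseeded at 2500 cells/well in DPBS with Ca/Mg and 1 g/L glucose. […] Cells were lysed with NP40, and 11S (100 nM final) plus furimazine was added.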

[7] = target: L-lactate dehydrogenase B chain (Homo sapiens) (UniProt P07195); experiment: Inhibition of recombinant human LDHB using sodium pyruvate as substrate preincubated for 5 mins followed by diaphorase/resazurin addition and measured after 20 mins by fluorescence based assay
L-lactate dehydrogenase B chain (Homo sapiens), sequence (P07195 2-334 limits assumed): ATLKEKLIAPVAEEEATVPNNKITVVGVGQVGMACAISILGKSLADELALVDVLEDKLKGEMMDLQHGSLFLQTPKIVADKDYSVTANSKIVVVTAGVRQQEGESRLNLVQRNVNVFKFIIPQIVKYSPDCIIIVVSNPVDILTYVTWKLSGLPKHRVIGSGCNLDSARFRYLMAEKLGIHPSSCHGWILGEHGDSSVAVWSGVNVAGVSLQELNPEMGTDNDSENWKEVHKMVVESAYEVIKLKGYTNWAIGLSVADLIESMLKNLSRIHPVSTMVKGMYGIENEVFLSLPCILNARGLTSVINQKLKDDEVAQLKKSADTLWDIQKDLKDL

Sus scrofa = species: Sus scrofa; experiment: Inhibition of porcine heart MDH using malic acid as substrate preincubated for 10 mins followed by substrate addition and measured after 5 mins by resazurin based fluorescence based assay; settings: time 15.0 min
[8] = target: T1, L-lactate dehydrogenase A chain; experiment: Binding affinity to human His-tagged LDHA by SPR analysis
Procedure, shortened: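 SPR on a Mass-1 instrument gave K_D and k_off. Residence time τ was calculated as 1/k_off (s⁻¹).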

[9] = Oral bioavailability in CD-1 mouse at 50 mg/kg and measured up to 24 hrs by LC/MS-MS analysis; assay type: ADME, organism-based; settings: in vivo
Procedure, shortened: (§2)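 Male CD1 mice, about 6–8 weeks old and 20–30 g, were dosed PO at 40 or 50 mg/kg in 0.1 M NaOH in PBS, pH 7–8.5, prepared the same day. Three mice per cohort. Dorsal metatarsal vein blood was collected into heparin at 15, 30 min and 1, 2, 4, 8, 12, 24 h. Plasma was spun at 4 °C, frozen at –75 °C and quantified by LC–MS/MS.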

[10] = Volume of distribution at steady state in CD-1 mouse at 10 mg/kg, iv and measured up to 24 hrs by LC/MS-MS analysis; assay type: ADME, organism-based; settings: in vivo
Procedure, shortened: (§3)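 Male CD1 mice, about 6–8 weeks old and 20–30 g, received 10 mg/kg IV in 0.1 M NaOH in PBS adjusted to pH 7–8.5, made fresh on the day of dosing. Three mice per cohort. Blood was taken from the dorsal metatarsal vein at 5, 15, 30 min and 1, 2, 4, 8, 12, 24 h into heparin tubes. Plasma was spun at 4 °C, stored at –75 °C and analysed by LC–MS/MS. For IV dosing Cmax = C0.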

[11] = AUClast in CD-1 mouse at 50 mg/kg, po and measured up to 24 hrs by LC/MS-MS analysis; assay type: ADME, organism-based; set-up: route oral, dose 50 mg/kg, time <=24; settings: in vivo; procedure, shortened: as §2
[12] = AUClast in CD-1 mouse at 10 mg/kg, iv and measured up to 24 hrs by LC/MS-MS analysis; assay type: ADME, organism-based; set-up: route intravenous, dose 10 mg/kg, time <=24; settings: in vivo; procedure, shortened: as §3
[13] = Cmax in CD-1 mouse at 10 mg/kg, iv and measured up to 24 hrs by LC/MS-MS analysis; assay type: ADME, organism-based; set-up: route intravenous, dose 10 mg/kg, time <=24; settings: in vivo; procedure, shortened: as §3
[14] = Cmax in CD-1 mouse at 50 mg/kg, po and measured up to 24 hrs by LC/MS-MS analysis; assay type: ADME, organism-based; set-up: route oral, dose 50 mg/kg, time <=24; settings: in vivo; procedure, shortened: as §2
[15] = Terminal half life in CD-1 mouse at 50 mg/kg, po and measured up to 24 hrs by LC/MS-MS analysis; assay type: ADME, organism-based; settings: in vivo
Procedure, shortened: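 Male CD1 mice, about 6–8 weeks old and 20–30 g, were dosed PO at 40 or 50 mg/kg in 0.1 M NaOH in PBS, pH 7–8.5, prepared the same day. Three mice per cohort. Plasma was spun at 4 °C, frozen at –75 °C and quantified by LC–MS/MS.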

[16] = Terminal half life in CD-1 mouse at 10 mg/kg, iv and measured up to 24 hrs by LC/MS-MS analysis; assay type: ADME, organism-based; settings: in vivo; procedure, shortened: as §3
[17] = In vivo inhibition of LDH in human A673 cells xenografted athymic nude CrTac:NCr-Foxn1nu mouse assessed as tumor residual LDH activity at 50 mg/kg, iv after 1 hr by UV-VIS spectrometric method relative to control; assay type: functional; procedure, shortened: as §1

Row | Structure (SMILES) | inhibition (Mus musculus [1]) | inhibition (Mus musculus [2]) | IC50 [3] [nM] | IC50 [4] [nM] | IC50 (A673) [nM] | IC50 [5] [nM] | IC50 (MIA PaCa-2) [nM] | IC50 [6] [nM] | inhibition [7] | inhibition (Sus scrofa) | Kd [8] [nM] | F [9] [%] | Vdss [10] [L/kg] | AUClast [11] [µg·h/mL] | AUClast [12] [µg·h/mL] | Cmax [13] [ng/mL] | Cmax [14] [µg/mL] | beta t1/2 [15] [h] | beta t1/2 [16] [h] | Activity [17] [%]
1 | CCCC#Cc1cc(-c2nn(-c3nc(C(=O)O)cs3)c(CC3CC3)c2Cc2ccc(S(N)(=O)=O)c(F)c2)ccc1F | Active | Active | 24 | 420 | 833 | 361 | 746 | 106 | Active | inactive | – | – | – | – | – | – | – | – | – | –
2 | NS(=O)(=O)c1ccc(Cc2c(-c3ccc(F)c(C#CCC4CCCC4)c3)nn(-c3nc(C(=O)O)cs3)c2CC2CC2)cc1F | – | – | 202 | 487 | 939 | 424 | 848 | 178 | Active | inactive | 0.123 | – | – | – | – | – | – | – | – | –
3 | Cc1ccc(C#Cc2cccc(-c3nn(-c4nc(C(=O)O)cs4)c(CC4CC4)c3Cc3ccc(S(N)(=O)=O)c(F)c3)c2)o1 | – | – | 36 | 450 | 285 | 432 | 296 | 168 | Active | inactive | – | 89 | 12.5 | 10.17 | 2.28 | 4570 | 2.28 | 3.7 | 5 | –
4 | Cc1ncc(C#Cc2cc(-c3nn(-c4nc(C(=O)O)cs4)c(CC4CC4)c3Cc3ccc(S(N)(=O)=O)c(F)c3)ccc2F)s1 | – | – | 33 | 937 | 569 | 867 | 488 | – | Active | inactive | – | 38 | 13.9 | 3.44 | 1.82 | 5500 | 1.82 | 3.2 | 5.75 | –
5 | NS(=O)(=O)c1ccc(Cc2c(-c3cccc(C#Cc4ccc(C5CC5)s4)c3)nn(-c3nc(C(=O)O)cs3)c2CC2CC2)cc1F | Active | Active | 201 | 403 | 332 | 434 | 342 | 183 | Active | inactive | – | – | – | – | – | – | – | – | – | <40
6 | C/C=C/c1cc(-c2nn(-c3nc(C(=O)O)cs3)c(CC3CC3)c2Cc2ccc(S(N)(=O)=O)c(F)c2)ccc1F | Active | Active | 11 | 405 | 614 | 321 | 528 | 126 | Active | inactive | – | – | – | – | – | – | – | – | – | –
7 | Cc1ccc(C#Cc2cc(-c3nn(-c4nc(C(=O)O)cs4)c(CCC4CC4)c3Cc3ccc(S(N)(=O)=O)c(F)c3)ccc2F)s1 | Active | Active | 202 | 390 | 218 | 197 | 226 | 200 | Active | inactive | – | 37 | 2.5 | 12.24 | 6.65 | 35300 | 4.73 | 3.2 | 6.5 | –
8 | NS(=O)(=O)c1ccc(Cc2c(-c3ccc(F)c(C#CC4CCCC4)c3)nn(-c3nc(C(=O)O)cs3)c2CC2CC2)cc1F | – | – | 22 | 509 | 100 | 333 | 314 | 112 | Active | inactive | 0.0193 | – | – | – | – | – | – | – | – | –
9 | Cc1cnc(C#Cc2cc(-c3nn(-c4nc(C(=O)O)cs4)c(CC4CC4)c3Cc3ccc(S(N)(=O)=O)c(F)c3)ccc2F)s1 | Active | Active | 52 | 1320 | 803 | 1600 | 909 | 170 | Active | inactive | – | 39 | 17.9 | 2.65 | 1.36 | 3320 | 2.03 | 3.54 | 4.9 | –
10 | NS(=O)(=O)c1ccc(Cc2c(-c3ccc(F)c(/C=C/C4CCCC4)c3)nn(-c3nc(C(=O)O)cs3)c2CC2CC2)cc1F | Active | Active | 74 | 371 | 488 | 149 | 454 | 108 | Active | inactive | – | 83 | 13.3 | 9.22 | 2.81 | 6440 | 1.2 | 3.1 | 5.5 | –

— ChEMBL document CHEMBL4665801, “Pyrazole-Based Lactate Dehydrogenase Inhibitors with Optimized Cell Activity and Pharmacokinetic Properties” (J Med Chem, 2020)
